In the library only some 3.5% were active in any assay of this set; here they are far more common.
MEKK2wt PB1 HTS: modulators of MEK5 binding to wildtype MEKK2, primary screen, biochemical, multiplex bead flow cytometry, Alexa488-MEK5 | Mitogen-activated protein kinase kinase kinase 2 (Homo sapiens), Q9Y2U5 | Alexa488-MEK5 binding to MEKK2 WT; actives lie on both sides | binding response (% of control), % at 10 µM | actives 1.1% (n = 290,000) | AID 1531, 2009; in the data active = binding response below about 67% or above about 130%
ABCB1 inh: ABCB1 efflux pump inhibitors, primary screen, cell-based, multiplex, flow cytometry, ABCG2 counter-screen; ATP-dependent translocase ABCB1 (Homo sapiens), P08183; CCRF-Adr cells, JC-1 efflux; inhibition, % at 6.6 µM; actives 0.067% (n = 190,000); in the data active = inhibition above about 40%;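 note: 0% = vehicle and 100% = reference inhibitor; higher value means more JC-1 retained so stronger ABCB1 efflux block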
Target sequence (P08183 whole entry, looked up): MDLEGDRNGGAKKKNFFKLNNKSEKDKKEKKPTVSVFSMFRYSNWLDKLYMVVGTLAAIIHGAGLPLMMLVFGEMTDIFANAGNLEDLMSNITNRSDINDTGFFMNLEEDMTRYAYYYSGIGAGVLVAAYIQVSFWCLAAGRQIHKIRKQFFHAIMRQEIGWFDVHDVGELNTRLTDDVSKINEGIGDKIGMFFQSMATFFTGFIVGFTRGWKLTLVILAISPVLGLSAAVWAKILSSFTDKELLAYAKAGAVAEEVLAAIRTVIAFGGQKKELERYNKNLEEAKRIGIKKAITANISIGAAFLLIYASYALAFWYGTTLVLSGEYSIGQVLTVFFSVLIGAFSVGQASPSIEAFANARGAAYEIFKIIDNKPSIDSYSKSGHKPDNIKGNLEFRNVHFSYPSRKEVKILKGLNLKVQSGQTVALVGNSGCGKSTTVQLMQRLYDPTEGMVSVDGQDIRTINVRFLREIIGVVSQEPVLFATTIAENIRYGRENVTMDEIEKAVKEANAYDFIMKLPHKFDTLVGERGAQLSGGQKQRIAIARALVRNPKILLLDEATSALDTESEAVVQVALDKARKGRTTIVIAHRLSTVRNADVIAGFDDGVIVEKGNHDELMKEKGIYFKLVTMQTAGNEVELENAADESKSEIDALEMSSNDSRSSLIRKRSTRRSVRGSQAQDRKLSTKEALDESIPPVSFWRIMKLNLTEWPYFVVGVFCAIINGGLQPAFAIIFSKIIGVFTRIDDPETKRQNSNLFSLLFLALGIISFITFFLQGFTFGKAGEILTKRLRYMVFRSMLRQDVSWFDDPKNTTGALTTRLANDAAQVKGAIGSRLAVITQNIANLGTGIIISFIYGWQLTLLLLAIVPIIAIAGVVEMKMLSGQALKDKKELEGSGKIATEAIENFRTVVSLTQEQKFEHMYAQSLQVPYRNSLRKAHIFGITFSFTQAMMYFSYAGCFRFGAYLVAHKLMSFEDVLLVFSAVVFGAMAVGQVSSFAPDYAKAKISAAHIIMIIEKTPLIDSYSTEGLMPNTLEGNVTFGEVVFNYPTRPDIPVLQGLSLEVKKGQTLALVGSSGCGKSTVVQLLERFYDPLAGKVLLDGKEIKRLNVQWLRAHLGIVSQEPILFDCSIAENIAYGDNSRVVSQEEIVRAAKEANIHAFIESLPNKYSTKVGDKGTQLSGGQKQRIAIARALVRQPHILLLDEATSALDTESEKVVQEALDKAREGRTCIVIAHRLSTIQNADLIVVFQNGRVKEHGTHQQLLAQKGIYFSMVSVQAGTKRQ
ABCG2 inh: ABCG2 efflux pump inhibitors, primary screen, multiplex with ABCB1, IgMXP3 cells, flow cytometry; Broad substrate specificity ATP-binding cassette transporter ABCG2 (Homo sapiens), Q9UNQ0; JC-1 efflux; inhibition, % at 6.6 µM; actives 0.1% (n = 190,000);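 active = inhibition above 80%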;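 note: 0% = DMSO and 100% = nicardipine control wells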
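Incubation: cells with compound and JC-1, 10 min at 25 °C, rotating, no wash / Test system: IgMXP3 (ABCG2) plus far-red-tagged CCRF-Adr (ABCB1) cells / Compound dosing: one concentration, 6.6 µM final / Also added: JC-1 fluorescent substrate / Evaluation: efflux inhibition in percent versus controls / Detection: flow cytometry, 530 nm JC-1 signal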
MEKK2 mut-MEK5: MEK5 binding signal on mutant MEKK2 PB1, primary screen, biochemical, multiplex bead flow cytometry, Alexa488-MEK5. percent response, % at 10 µM. AID 1530, 2009. actives 0.35% (n = 290,000). Alexa488-MEK5 binding to MEKK2 mutant; in the data active = percent response above about 24%, passing the limit was not always enough
WT yeast gro inh: growth inhibition of WT strain, primary screen, mitochondrial fusion inhibitor project, WT and mutant strains, chemical genetic. actives 2.1% (n = 190,000). inhibition, % at 10 µM. AID 1362, 2008. mitochondrial fusion phenotypic screen; in the data active = inhibition above about 58%; tested in S. cerevisiae
MEKK3 PB1 HTS: modulators of MEKK3-MEK5 PB1 binding, primary screen, biochemical, wildtype MEKK3, multiplex bead flow cytometry, Alexa488-MEK5; binding response (% of control), % at 10 µM; actives 1.4% (n = 290,000); bead-based flow cytometry, Alexa488-MEK5 binding to MEKK3; actives lie on both sides; 0 = blocked by unlabeled MEK5, 100 = vehicle; Mitogen-activated protein kinase kinase kinase 3 (Homo sapiens), Q99759; AID 1529, 2009;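 active = binding response more than 3 SD above or below the average of its plate-row segment, actives on both sides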;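 note: Alexa488 bead fluorescence after subtracting the streptavidin-only scavenger bead signal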
MEKK2wt confirm: modulators of MEK5 binding to wildtype MEKK2, confirmation, biochemical, single concentration, multiplex bead flow cytometry. shares compounds with MEKK3 PB1 HTS. Alexa488-MEK5 binding to MEKK2 WT; actives lie on both sides. binding response (% of control), % at 10 µM. actives 2.4% (n = 5,900). AID 1892, 2009; in the data active = binding response below about 16% or above about 210%; inactive = in between
MEKK2mut-MEK5: mutant MEKK2 PB1-MEK5 binding signal retest – biochemical, single concentration, multiplex bead flow cytometry, confirmation | actives 2% (n = 5,900) | AID 1893, 2009 | percent response, % at 10 µM | shares compounds with MEKK3 PB1 HTS | Alexa488-MEK5 binding to MEKK2 mutant; in the data active = percent response mostly above about 71%, no sharp cut-off; inactive = mostly below about 38%;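 note: higher means compound restores mutant binding toward wildtype level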
MEKK3 confirm: MEKK3 wild-type PB1 binding to MEK5, inhibitors, confirmation, biochemical, bead multiplex flow cytometry, single concentration, wildtype; shares compounds with MEKK3 PB1 HTS; Alexa488-MEK5 binding to MEKK3; stronger effect = lower value; binding response (% of control), % at 10 µM; actives 1.8% (n = 5,900);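 active = binding response below 72% of control, or above a set upper limit, though filed actives all read lower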;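 note: 100% = DMSO only wells and 0% = binding blocked by excess unlabeled MEK5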
* hit, by the source's call; nt = not tested or not shown; [ ] = another dose, or the depositor's remark.

SMILES	MEKK2wt PB1 HTS	ABCB1 inh	ABCG2 inh	MEKK2 mut-MEK5	WT yeast gro inh	MEKK3 PB1 HTS	MEKK2wt confirm	MEKK2mut-MEK5	MEKK3 confirm
COc1ccc(-c2ccnc(SCC(=O)c3ccc(OC)c(OC)c3)n2)cc1	103	1	9	0	6	132*	99	0	103
Cn1ncc(N=Cc2ccc([N+](=O)[O-])cc2)c1C(=O)Nc1ccccc1	102	1	6	10	1	102	nt	nt	nt
COc1cc(C(CCN2CCCCC2)c2c(OC)cc(OC)c3c(-c4ccccc4)cc(=O)oc23)cc(OC)c1OC (stereo not drawn)	133	nt	nt	15	nt	112	nt	nt	nt
CCCn1c(SCC(=O)c2[nH]c(C)c(C(C)=O)c2C)n[nH]c1=O	99	nt	nt	3	nt	98	nt	nt	nt
Brc1ccc(-n2c(SCc3nc4ccccc4[nH]3)nnc2-c2ccncc2)cc1	108	0	0	0	-4	150*	102	2	100
CCN1CCN(c2ccc(NC(=O)CCc3c(C)nc4c(-c5ccccc5)c(C)nn4c3C)cc2)CC1	138*	0	1	23	-7	107	113	13	94
COc1ccc(-c2[nH]c(-c3ccc(C)cc3)nc2SCC(=O)Nc2nccs2)cc1	106	0	-1	0	18	134*	109	5	103
O=C(NCc1ccc(F)cc1)C(c1ccc(Cl)cc1)N(C(=O)c1csnn1)C1CC1 (stereo not drawn)	102	nt	nt	4	nt	101	nt	nt	nt
COCCNC(=O)/C(C#N)=C1\N=C(NC(=O)c2cccs2)c2ccccc21	101	nt	nt	3	nt	102	nt	nt	nt
CCOC(=O)C(=NC(C)(C)C)NNc1cc(Cl)ccc1Cl	114	2	19	5	53	111	nt	nt	nt
CCC(=O)c1ccc(OCC(O)CN2CCOCC2)cc1 (stereo not drawn)	2.0*[inhibitor]	0	2	-31	2	2.0*[inhibitor]	99	-2	101
CCc1c(C)nc2ncnn2c1N1CCCC(C(=O)NCc2cccs2)C1 (stereo not drawn)	92	0	2	-7	-18	93	nt	nt	nt
CCc1ccc(OCC(=O)N/N=C/c2cc([N+](=O)[O-])ccc2N2CCCCCC2)cc1	104	2	25	0	12	136*	106	9	103
CCOC(=O)c1c(-c2ccc(F)cc2)csc1/N=C/N(C)C	117	0	1	2	-5	129*	103	6	107
COc1cc(NC(=O)CSc2cc(C)c3cc(C)cc(C)c3n2)c(C(=O)O)cc1OC	93	nt	nt	-4	nt	94	nt	nt	nt
COc1ccc(-c2noc(CN(C)C(=O)Nc3ccccc3)n2)cc1	95	0	3	0	7	94	nt	nt	nt
CC(C)(C)c1cc(NCCCn2ccnc2)n2ncc(-c3ccc(Cl)cc3)c2n1	157*	-1	-2	37*	35	98	158	37	113
NC(=O)c1ccccc1NC(=O)c1ccc2c(c1)OCO2	101	nt	nt	-4	nt	103	nt	nt	nt
Cc1c(C(=O)NCCc2ccccc2)oc2ccc(S(=O)(=O)N3CCOCC3)cc12	116	1	2	6	52	125*	104	2	102
CC(NCC(O)COCCC12CC3CC(CC(C3)C1)C2)c1ccccc1 (stereo not drawn)	139*	0	0	13	76*	99	114	3	98
CCOC(=O)C1CCN(C(=O)CSc2ccc(Br)cc2)CC1	98	0	0	3	7	101	nt	nt	nt
O=C1C(=O)N(CCCO)C(c2ccc(Br)cc2)/C1=C(\O)c1ccc(Br)cc1 (stereo not drawn)	113	nt	nt	28*	nt	111	94	-3	100
COc1ccccc1C(=O)NNC(=O)C1CC=CCC1 (stereo not drawn)	38*[inhibitor]	nt	nt	-20	nt	25*[inhibitor]	103	1	102
NNc1nc(-c2ccccc2)cc(-c2ccccc2O)n1	103	0	2	4	10	103	nt	nt	nt
CC(C)NC(=S)N1CCN(Cc2ccc3c(c2)OCO3)CC1	91	0	2	-3	-12	91	nt	nt	nt
SMILES	MEKK2wt PB1 HTS	ABCB1 inh	ABCG2 inh	MEKK2 mut-MEK5	WT yeast gro inh	MEKK3 PB1 HTS	MEKK2wt confirm	MEKK2mut-MEK5	MEKK3 confirm
CCOC(=O)Cn1c(=N)n(CCOc2ccc3ccccc3c2)c2ccccc21	146*	1	10	19	17	105	150	23	104
CCOC(=O)C1=C(CC)Nc2ccccc2N=C1NC(=O)c1ccc(S(=O)(=O)N2CCCC2)cc1	95	1	1	-4	-9	101	nt	nt	nt
CCOc1nc(SCCOc2ccc(Cl)cc2Cl)nc(N(C)C)n1	102	1	2	0	55	104	nt	nt	nt
COc1nc(-c2ccccc2)ccc1-c1noc(COc2ccccc2)n1	123	1	6	6	20	132*	100	0	101
Cc1c(NC(=O)C2CC(c3ccc(F)cc3)=NO2)c(=O)n(-c2ccccc2)n1C (stereo not drawn)	17*[inhibitor]	0	-1	-38	-1	9.0*[inhibitor]	104	7	102
O=c1c2cc(N3CCOCC3)ccc2[nH]c(=S)n1CCN1CCCC1	101	9	27	2	-3	101	nt	nt	nt
COc1ccc(OC)c(NC(=O)CSc2nnnn2-c2ccc3c(c2)OCO3)c1	116	-5	1	12	9	128*	98	-2	96
Cc1[nH]c(=O)[nH]c(=O)c1S(=O)(=O)N1CCCC1	98	0	0	2	7	101	nt	nt	nt
CS(=O)(=O)N1N=C(c2cccs2)CC1c1ccc(F)cc1 (stereo not drawn)	22*[inhibitor]	nt	nt	-7	nt	81	91	-19	93
Oc1ccc(/C=N/Nc2nccnc2Cl)cc1	121	1	1	7	11	126*	99	2	104
O=C(NC1CC1)c1cccc(Oc2ccccc2)c1	92	nt	nt	-2	nt	95	nt	nt	nt
CCOC(=O)N1CCN(S(=O)(=O)c2ccc(C(=O)N(CCN(CC)CC)c3nc4ccc(C)cc4s3)cc2)CC1	130	nt	nt	20	nt	107	nt	nt	nt
CCOc1ccc(NC(=O)C2Cc3ccccc3CN2S(=O)(=O)CC)cc1 (stereo not drawn)	95	1	3	-5	-1	104	nt	nt	nt
Nc1nn(-c2ccccc2)c(N)c1N=Nc1ccccc1	101	0	-2	-2	-1	97	nt	nt	nt
